Laboratory results taken from ChEMBL document CHEMBL3352384, “Synthesis and biological activity of new salicylanilide N,N-disubstituted carbamates and thiocarbamates” (Bioorg Med Chem, 2014).
Converted amounts (≈) assume the structure as drawn.

Legend:
HepG2 = experiment: Cytotoxicity against human HepG2 cells assessed as reduction in cell viability after 24 hrs by MTS assay; assay type: cell-based; conditions: HepG2, 24 h
Outline: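 HepG2 hepatocellular carcinoma cells (passage 3–4) were grown in Eagle's MEM with 10% FBS, 1% L-glutamine and non-essential amino acids. Compounds were added from DMSO at eight concentrations in triplicate, with 10% DMSO as the 0% viability control. Viability was read by tetrazolium salt reduction (CellTiter 96 AQueous One). IC50 is the concentration reducing viability to 50% of control.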

[1] = Selectivity index, ratio of IC50 for human HepG2 cells to MIC for Trichophyton mentagrophytes 445
[2] = tested on: Trichophyton mentagrophytes; experiment: Antimicrobial activity against Trichophyton mentagrophytes 445 after 120 hrs by microdilution method; assay type: functional; conditions: Trichophyton mentagrophytes, 445, 120 h
Outline: (§1)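 Broth microdilution in RPMI 1640 with glutamine, with fluconazole and amphotericin B as references. For filamentous fungi, MIC is expressed as the IC50, i.e. the concentration giving 50% growth reduction versus control. Each determination was done twice.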

[3] = tested on: Trichophyton mentagrophytes; experiment: Antimicrobial activity against Trichophyton mentagrophytes 445 after 72 hrs by microdilution method; assay type: functional; conditions: Trichophyton mentagrophytes, 445, 72 h; outline: as §1
[4] = tested on: Staphylococcus epidermidis; experiment: Antimicrobial activity against Staphylococcus epidermidis H 6966/08 after 48 hrs by microdilution method; assay type: functional; conditions: H 6966/08, 48 h
Outline: (§2)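 Broth microdilution in Mueller-Hinton broth, compounds dissolved in DMSO, final concentrations 500 to 0.49 µM. Benzylpenicillin and bacitracin were run as comparators. MIC was taken as 95% (IC95) or greater growth reduction versus control. Each determination was done twice.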

Staphylococcus aureus [5] = experiment: Antimicrobial activity against methicillin-resistant Staphylococcus aureus H 5996/08 after 48 hrs by microdilution method; assay type: functional; conditions: H 5996/08, 48 h
Outline: (§3)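 Mueller-Hinton broth microdilution; compounds dissolved in DMSO, final concentrations 500 to 0.49 µM. […] Benzylpenicillin and bacitracin as comparators. Each determination done twice.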

[6] = tested on: Staphylococcus epidermidis; experiment: Antimicrobial activity against Staphylococcus epidermidis H 6966/08 after 24 hrs by microdilution method; assay type: functional; conditions: H 6966/08, 24 h; outline: as §2
Enterococcus sp. [7] = experiment: Antimicrobial activity against Enterococcus sp. J 14365/08 after 48 hrs by microdilution method; assay type: functional; conditions: J 14365/08, 48 h; outline: as §2
Staphylococcus aureus [8] = experiment: Antimicrobial activity against Staphylococcus aureus CCM 4516/08 after 24 hrs by microdilution method; assay type: functional; conditions: CCM 4516/08, 24 h; outline: as §3
[9] = Selectivity index, ratio of IC50 for human HepG2 cells to MIC for methicillin-resistant Staphylococcus aureus H 5996/08
Outline: (§4)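 Selectivity index = HepG2 IC50 / MIC. HepG2 cells (passage 3–4) grown in Eagle's MEM with 10% FBS, L-glutamine and non-essential amino acids. Compounds added from DMSO, eight concentrations in triplicate, tetrazolium-reduction colorimetric read-out. IC50 is the concentration reducing viability to 50% of control; 10% DMSO as 0% viability.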

Enterococcus sp. [10] = experiment: Antimicrobial activity against Enterococcus sp. J 14365/08 after 24 hrs by microdilution method; assay type: functional; conditions: J 14365/08, 24 h; outline: as §2
Staphylococcus aureus [11] = experiment: Antimicrobial activity against Staphylococcus aureus CCM 4516/08 after 48 hrs by microdilution method; assay type: functional; conditions: CCM 4516/08, 48 h; outline: as §3
Staphylococcus aureus [12] = experiment: Antimicrobial activity against methicillin-resistant Staphylococcus aureus H 5996/08 after 24 hrs by microdilution method; assay type: functional; conditions: H 5996/08, 24 h; outline: as §3
[13] = Selectivity index, ratio of IC50 for human HepG2 cells to MIC for Mycobacterium tuberculosis H37Rv; assay type: toxicity, cell-based; conditions: read-out: Selectivity Index
Outline: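 Selectivity index = HepG2 IC50 / MIC. HepG2 cells (passage 3–4) grown in Eagle's MEM with 10% FBS, L-glutamine and non-essential amino acids. Compounds added from DMSO, eight concentrations in triplicate, tetrazolium-reduction colorimetric read-out.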

Mycobacterium avium [14] = experiment: Antimycobacterial activity against Isoniazid, rifampicin, ofloxacin and ethambutol-resistant Mycobacterium avium 330/88 assessed as complete growth inhibition after 21 days; assay type: functional; conditions: 330/88, 504 h
Outline: (§5)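 M. tuberculosis 331/88 (H37Rv) inoculum diluted 10-3, M. avium 330/88 diluted 10-5. MIC is the lowest concentration giving complete growth inhibition. Isoniazid and p-aminosalicylic acid as references. Quadruplicate, repeated twice.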

Mycobacterium kansasii [15] = experiment: Antimycobacterial activity against clinical isolate Mycobacterium kansasii 6509/96 assessed as complete growth inhibition after 7 days; assay type: functional; conditions: 6509/96, 168 h
Outline: (§6)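 Dilutions of M. kansasii inoculum were 10-4 for strain 235/80 and 10-5 for clinical isolate 6509/96. MIC was the lowest concentration giving complete growth inhibition, run in quadruplicate and repeated twice.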

Mycobacterium kansasii [16] = experiment: Antimycobacterial activity against clinical isolate Mycobacterium kansasii 6509/96 assessed as complete growth inhibition after 14 days; assay type: functional; conditions: 6509/96, 336 h; outline: as §6
Mycobacterium kansasii [17] = experiment: Antimycobacterial activity against Mycobacterium kansasii 235/80 assessed as complete growth inhibition after 7 days; assay type: functional; conditions: 235/80, 168 h; outline: as §6
Mycobacterium kansasii [18] = experiment: Antimycobacterial activity against Mycobacterium kansasii 235/80 assessed as complete growth inhibition after 14 days; assay type: functional; conditions: 235/80, 336 h; outline: as §6
[19] = tested on: Mycobacterium tuberculosis; experiment: Antimycobacterial activity against Mycobacterium tuberculosis H37Rv 331/88 assessed as complete growth inhibition after 14 days; assay type: functional; conditions: H37Rv 331/88, 336 h; outline: as §5
Mycobacterium kansasii [20] = experiment: Antimycobacterial activity against Mycobacterium kansasii 235/80 assessed as complete growth inhibition after 21 days; assay type: functional; conditions: 235/80, 504 h; outline: as §6
[21] = tested on: Mycobacterium tuberculosis; experiment: Antimycobacterial activity against Mycobacterium tuberculosis H37Rv 331/88 assessed as complete growth inhibition after 21 days; assay type: functional; conditions: H37Rv 331/88, 504 h; outline: as §5
[22] = Inhibition of Mycobacterium tuberculosis H37Rv isocitrate lyase assessed as glyoxylate phenyl hydrazone formation at 10 uM
Mycobacterium avium [23] = experiment: Antimycobacterial activity against Isoniazid, rifampicin, ofloxacin and ethambutol-resistant Mycobacterium avium 330/88 assessed as complete growth inhibition after 14 days; assay type: functional; conditions: 330/88, 336 h; outline: as §5
[24] = Selectivity index, ratio of IC50 for human HepG2 cells to MIC for atypical mycobacteria; outline: as §4
Mycobacterium kansasii [25] = experiment: Antimycobacterial activity against clinical isolate Mycobacterium kansasii 6509/96 assessed as complete growth inhibition after 21 days; assay type: functional; conditions: 6509/96, 504 h; outline: as §6

Compound | IC50 (HepG2) | Selectivity Index [1] | MIC [2] | MIC [3] | MIC [4] | MIC (Staphylococcus aureus [5]) | MIC [6] | MIC (Enterococcus sp. [7]) | MIC (Staphylococcus aureus [8]) | Selectivity Index [9] | MIC (Enterococcus sp. [10]) | MIC (Staphylococcus aureus [11]) | MIC (Staphylococcus aureus [12]) | selectivity ratio [13] | MIC (Mycobacterium avium [14]) | MIC (Mycobacterium kansasii [15]) | MIC (Mycobacterium kansasii [16]) | MIC (Mycobacterium kansasii [17]) | MIC (Mycobacterium kansasii [18]) | MIC [19] | other results
OC(Cn1cncn1)(Cn1cncn1)c1ccc(F)cc1F [FLUCONAZOLE] | > 300 µM | >2.4 | 125 µM (≈ 38.3 µg/mL) | 7.81 µM (≈ 2.39 µg/mL) | – | – | – | – | – | – | – | – | – | – | – | – | – | – | – | – | –
C[C@@H]1[C@H](O)[C@@H](C)/C=C/C=C/C=C/C=C/C=C/C=C/C=C/[C@H](O[C@@H]2O[C@H](C)[C@@H](O)[C@H](N)[C@@H]2O)C[C@@H]2O[C@](O)(C[C@@H](O)C[C@@H](O)[C@H](O)CC[C@@H](O)C[C@@H](O)CC(=O)O[C@H]1C)C[C@H](O)[C@H]2C(=O)O [AMPHOTERICIN B] | 2.5 µM | 1.3 | 1.95 µM (≈ 1.8 µg/mL) | 1.95 µM (≈ 1.8 µg/mL) | – | – | – | – | – | – | – | – | – | – | – | – | – | – | – | – | –
CC1(C)S[C@@H]2[C@H](NC(=O)Cc3ccccc3)C(=O)N2[C@H]1C(=O)O [PENICILLIN G] | > 10000 µM | – | – | – | 250 µM (≈ 83.6 µg/mL) | 125 µM (≈ 41.8 µg/mL) | 250 µM (≈ 83.6 µg/mL) | 15.6 µM (≈ 5.22 µg/mL) | 0.98 µM (≈ 0.328 µg/mL) | >10.2 | 7.81 µM (≈ 2.61 µg/mL) | 0.98 µM (≈ 0.328 µg/mL) | 62.5 µM (≈ 20.9 µg/mL) | – | – | – | – | – | – | – | –
CN(C)C(=S)Oc1ccc(Cl)cc1C(=O)Nc1ccc(Cl)cc1 | 83.5 µM | 442.8 | 1.95 µM (≈ 0.72 µg/mL) | 1.95 µM (≈ 0.72 µg/mL) | 31.2 µM (≈ 11.5 µg/mL) | 7.81 µM (≈ 2.88 µg/mL) | 7.81 µM (≈ 2.88 µg/mL) | > 125 µM | 3.9 µM (≈ 1.44 µg/mL) | 21.4 | 125 µM (≈ 46.2 µg/mL) | 7.81 µM (≈ 2.88 µg/mL) | 3.9 µM (≈ 1.44 µg/mL) | 10.4 | 16 µM (≈ 5.91 µg/mL) | 16 µM (≈ 5.91 µg/mL) | 16 µM (≈ 5.91 µg/mL) | 8 µM (≈ 2.95 µg/mL) | 16 µM (≈ 5.91 µg/mL) | 4 µM (≈ 1.48 µg/mL) | MIC (Mycobacterium kansasii [20]): 16 µM (≈ 5.91 µg/mL); MIC [21]: 8 µM (≈ 2.95 µg/mL); inhibition [22]: 6%; MIC (Mycobacterium avium [23]): 16 µM (≈ 5.91 µg/mL); Selectivity Index [24]: 5.2; MIC (Mycobacterium kansasii [25]): 16 µM (≈ 5.91 µg/mL)
O=C(Nc1ccc(F)cc1)c1cc(Cl)ccc1O | 26.1 µM | 3.3 | – | – | – | – | – | – | – | – | – | – | – | 3.3 | 32 µM (≈ 8.5 µg/mL) | 8 µM (≈ 2.13 µg/mL) | 16 µM (≈ 4.25 µg/mL) | 8 µM (≈ 2.13 µg/mL) | 16 µM (≈ 4.25 µg/mL) | 8 µM (≈ 2.13 µg/mL) | MIC (Mycobacterium kansasii [20]): 16 µM (≈ 4.25 µg/mL); MIC [21]: 8 µM (≈ 2.13 µg/mL); inhibition [22]: 14%; MIC (Mycobacterium avium [23]): 16 µM (≈ 4.25 µg/mL); Selectivity Index [24]: 0.8; MIC (Mycobacterium kansasii [25]): 16 µM (≈ 4.25 µg/mL)
CN(C)C(=S)Oc1ccc(Cl)cc1C(=O)Nc1ccc(C(F)(F)F)cc1 | 67.3 µM | <1 | 500 µM (≈ 201 µg/mL) | 500 µM (≈ 201 µg/mL) | 31.2 µM (≈ 12.6 µg/mL) | 7.81 µM (≈ 3.15 µg/mL) | 31.2 µM (≈ 12.6 µg/mL) | > 500 µM | 7.81 µM (≈ 3.15 µg/mL) | 8.6 | > 500 µM | 7.81 µM (≈ 3.15 µg/mL) | 7.81 µM (≈ 3.15 µg/mL) | 16.8 | 16 µM (≈ 6.45 µg/mL) | 16 µM (≈ 6.45 µg/mL) | 32 µM (≈ 12.9 µg/mL) | 16 µM (≈ 6.45 µg/mL) | 32 µM (≈ 12.9 µg/mL) | 4 µM (≈ 1.61 µg/mL) | MIC (Mycobacterium kansasii [20]): 32 µM (≈ 12.9 µg/mL); MIC [21]: 4 µM (≈ 1.61 µg/mL); inhibition [22]: 12%; MIC (Mycobacterium avium [23]): 16 µM (≈ 6.45 µg/mL); Selectivity Index [24]: 2.1; MIC (Mycobacterium kansasii [25]): 32 µM (≈ 12.9 µg/mL)
